Results reported in ChEMBL document CHEMBL3784967, “7-Substituted umbelliferone derivatives as androgen receptor antagonists for the potential treatment of prostate and breast cancer” (Bioorg Med Chem Lett, 2016).

test system: MCF7; assay: Antiproliferative activity against human MCF7 cells after 96 hrs by Oncotest monolayer assay; type: functional, cell-based; conditions: Homo sapiens, MCF7, 96 h; read-out: IC50; call rule not given here
In short: (§1)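 Cells from exponential-phase cultures seeded at 8000-12,000 cells/well, left 24 h to recover, then given compound at 10 concentrations in half-log steps up to 100 µM, in triplicate. After 96 h total exposure, wells were PBS-washed and stained with 7 µg/ml propidium iodide plus 0.1% Triton X-100 for 1-2 h at room temperature. Fluorescence (ex 530/em 620 nm) was read. Absolute IC50 was obtained by non-linear regression.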

SMILES	IC50 [µM]
Cc1cc(=O)oc2cc(OCC(=O)c3ccc4c(c3)OCCCO4)ccc12	> 100
Cc1ccc(C(=O)COc2ccc3c(C)cc(=O)oc3c2)cc1	> 100
COc1ccc(C(=O)COc2ccc3c(C)cc(=O)oc3c2)cc1	> 100
COc1cccc(C(=O)COc2ccc3c(C)cc(=O)oc3c2)c1	2.21
Cc1cc(=O)oc2cc(OCC(=O)c3ccccc3C(F)(F)F)ccc12	43.2
Cc1cc(=O)oc2cc(OCC(=O)c3ccc(C(C)(C)C)cc3)ccc12	20.7
Cc1cc(=O)oc2cc(OCC(=O)c3ccc(C(F)(F)F)cc3)ccc12	> 100
Cc1cc(=O)oc2cc(OCC(=O)c3cccc(C(F)(F)F)c3)ccc12	38.4
Cc1cc(=O)oc2cc(OCC(=O)c3ccc(OC(F)(F)F)cc3)ccc12	> 100
Cc1cc(=O)oc2cc(OCC(=O)c3cc(C(F)(F)F)cc(C(F)(F)F)c3)ccc12	0.47
Cc1cc(=O)oc2cc(OCC(=O)c3ccccc3)ccc12	> 100
Cc1cc(=O)oc2cc(OCC(=O)c3ccc(C#N)cc3)ccc12	> 100
Cc1cc(=O)oc2cc(OCC(=O)c3ccc(F)cc3)ccc12	> 100
Cc1cc(=O)oc2cc(OCC(=O)c3ccc4ccccc4c3)ccc12	> 100

same assay, conditions: mcf7

SMILES	IC50
COc1ccc(C(=O)COc2ccc3c(C(F)(F)F)cc(=O)oc3c2)cc1	Not Active
COc1cccc(C(=O)COc2ccc3c(C(F)(F)F)cc(=O)oc3c2)c1	Not Active
O=C(COc1ccc2c(C(F)(F)F)cc(=O)oc2c1)c1ccccc1C(F)(F)F	Not Active
CC(C)(C)C(=O)COc1ccc2c(C(F)(F)F)cc(=O)oc2c1	Not Active
Cc1ccc(C(=O)COc2ccc3c(C(F)(F)F)cc(=O)oc3c2)cc1	Not Active
O=C(COc1ccc2c(C(F)(F)F)cc(=O)oc2c1)c1cc(C(F)(F)F)cc(C(F)(F)F)c1	Not Active
O=C(COc1ccc2c(C(F)(F)F)cc(=O)oc2c1)c1ccc(OC(F)(F)F)cc1	Not Active
O=C(COc1ccc2c(C(F)(F)F)cc(=O)oc2c1)c1ccc2ccccc2c1	Not Active
O=C(COc1ccc2c(C(F)(F)F)cc(=O)oc2c1)c1cccc(C(F)(F)F)c1	Not Active
O=C(COc1ccc2c(C(F)(F)F)cc(=O)oc2c1)c1ccccc1	Not Active
O=C(COc1ccc2c(C(F)(F)F)cc(=O)oc2c1)c1ccc(C(F)(F)F)cc1	Not Active
O=C(COc1ccc2c(C(F)(F)F)cc(=O)oc2c1)c1ccc2c(c1)OCCCO2	Not Active
N#Cc1ccc(C(=O)COc2ccc3c(C(F)(F)F)cc(=O)oc3c2)cc1	Not Active
O=C(COc1ccc2c(C(F)(F)F)cc(=O)oc2c1)c1ccc(F)cc1	Not Active
CC(C)(C)c1ccc(C(=O)COc2ccc3c(C(F)(F)F)cc(=O)oc3c2)cc1	Not Active

test system: CWR22R; assay: Antiproliferative activity against human 22Rv1 cells after 96 hrs by Oncotest monolayer assay; type: functional, cell-based; conditions: Homo sapiens, 22Rv1, 96 h; read-out: IC50; in short: as §1

SMILES	IC50 [µM]
Cc1cc(=O)oc2cc(OCC(=O)c3ccc4c(c3)OCCCO4)ccc12	> 100
Cc1ccc(C(=O)COc2ccc3c(C)cc(=O)oc3c2)cc1	> 100
COc1ccc(C(=O)COc2ccc3c(C)cc(=O)oc3c2)cc1	> 100
COc1cccc(C(=O)COc2ccc3c(C)cc(=O)oc3c2)c1	8.41
Cc1cc(=O)oc2cc(OCC(=O)c3ccccc3C(F)(F)F)ccc12	20.4
Cc1cc(=O)oc2cc(OCC(=O)c3ccc(C(C)(C)C)cc3)ccc12	22.3
Cc1cc(=O)oc2cc(OCC(=O)c3ccc(C(F)(F)F)cc3)ccc12	> 100
CNC(=O)c1ccc(N2C(=S)N(c3ccc(C#N)c(C(F)(F)F)c3)C(=O)C2(C)C)cc1F [ENZALUTAMIDE]	31.8
Cc1cc(=O)oc2cc(OCC(=O)c3cccc(C(F)(F)F)c3)ccc12	> 100
Cc1cc(=O)oc2cc(OCC(=O)c3ccc(OC(F)(F)F)cc3)ccc12	> 100
Cc1cc(=O)oc2cc(OCC(=O)c3cc(C(F)(F)F)cc(C(F)(F)F)c3)ccc12	0.93
CC(O)(CS(=O)(=O)c1ccc(F)cc1)C(=O)Nc1ccc(C#N)c(C(F)(F)F)c1 (configuration not stated) [BICALUTAMIDE]	46.2
Cc1cc(=O)oc2cc(OCC(=O)c3ccccc3)ccc12	> 100
Cc1cc(=O)oc2cc(OCC(=O)c3ccc(C#N)cc3)ccc12	> 100
Cc1cc(=O)oc2cc(OCC(=O)c3ccc(F)cc3)ccc12	> 100
Cc1cc(=O)oc2cc(OCC(=O)c3ccc4ccccc4c3)ccc12	> 100

same assay, conditions: cwr22r

SMILES	IC50
COc1ccc(C(=O)COc2ccc3c(C(F)(F)F)cc(=O)oc3c2)cc1	Not Active
COc1cccc(C(=O)COc2ccc3c(C(F)(F)F)cc(=O)oc3c2)c1	Not Active
O=C(COc1ccc2c(C(F)(F)F)cc(=O)oc2c1)c1ccccc1C(F)(F)F	Not Active
CC(C)(C)C(=O)COc1ccc2c(C(F)(F)F)cc(=O)oc2c1	Not Active
Cc1ccc(C(=O)COc2ccc3c(C(F)(F)F)cc(=O)oc3c2)cc1	Not Active
O=C(COc1ccc2c(C(F)(F)F)cc(=O)oc2c1)c1cc(C(F)(F)F)cc(C(F)(F)F)c1	Not Active
O=C(COc1ccc2c(C(F)(F)F)cc(=O)oc2c1)c1ccc(OC(F)(F)F)cc1	Not Active
O=C(COc1ccc2c(C(F)(F)F)cc(=O)oc2c1)c1ccc2ccccc2c1	Not Active
O=C(COc1ccc2c(C(F)(F)F)cc(=O)oc2c1)c1cccc(C(F)(F)F)c1	Not Active
O=C(COc1ccc2c(C(F)(F)F)cc(=O)oc2c1)c1ccccc1	Not Active
O=C(COc1ccc2c(C(F)(F)F)cc(=O)oc2c1)c1ccc(C(F)(F)F)cc1	Not Active
O=C(COc1ccc2c(C(F)(F)F)cc(=O)oc2c1)c1ccc2c(c1)OCCCO2	Not Active
N#Cc1ccc(C(=O)COc2ccc3c(C(F)(F)F)cc(=O)oc3c2)cc1	Not Active
O=C(COc1ccc2c(C(F)(F)F)cc(=O)oc2c1)c1ccc(F)cc1	Not Active
CC(C)(C)c1ccc(C(=O)COc2ccc3c(C(F)(F)F)cc(=O)oc3c2)cc1	Not Active

test system: CWR22R; assay: Potency index, ratio IC50 of bicalutamide to IC50 of compound for antiproliferative activity against human 22Rv1 cells; type: functional; conditions: not given

SMILES	Ratio IC50
Cc1cc(=O)oc2cc(OCC(=O)c3ccccc3C(F)(F)F)ccc12	2
Cc1cc(=O)oc2cc(OCC(=O)c3ccc(C(C)(C)C)cc3)ccc12	2
Cc1cc(=O)oc2cc(OCC(=O)c3cc(C(F)(F)F)cc(C(F)(F)F)c3)ccc12	50

test system: CWR22R; assay: Potency index, ratio IC50 of enzalutamide to IC50 of compound for antiproliferative activity against human 22Rv1 cells; type: functional; conditions: not given

SMILES	Ratio IC50
Cc1cc(=O)oc2cc(OCC(=O)c3cc(C(F)(F)F)cc(C(F)(F)F)c3)ccc12	> 30

target: T1, Androgen receptor (Homo sapiens, UniProt P10275); assay: Antagonist activity against androgen receptor (unknown origin); conditions: not given
T1 sequence (P10275 whole entry): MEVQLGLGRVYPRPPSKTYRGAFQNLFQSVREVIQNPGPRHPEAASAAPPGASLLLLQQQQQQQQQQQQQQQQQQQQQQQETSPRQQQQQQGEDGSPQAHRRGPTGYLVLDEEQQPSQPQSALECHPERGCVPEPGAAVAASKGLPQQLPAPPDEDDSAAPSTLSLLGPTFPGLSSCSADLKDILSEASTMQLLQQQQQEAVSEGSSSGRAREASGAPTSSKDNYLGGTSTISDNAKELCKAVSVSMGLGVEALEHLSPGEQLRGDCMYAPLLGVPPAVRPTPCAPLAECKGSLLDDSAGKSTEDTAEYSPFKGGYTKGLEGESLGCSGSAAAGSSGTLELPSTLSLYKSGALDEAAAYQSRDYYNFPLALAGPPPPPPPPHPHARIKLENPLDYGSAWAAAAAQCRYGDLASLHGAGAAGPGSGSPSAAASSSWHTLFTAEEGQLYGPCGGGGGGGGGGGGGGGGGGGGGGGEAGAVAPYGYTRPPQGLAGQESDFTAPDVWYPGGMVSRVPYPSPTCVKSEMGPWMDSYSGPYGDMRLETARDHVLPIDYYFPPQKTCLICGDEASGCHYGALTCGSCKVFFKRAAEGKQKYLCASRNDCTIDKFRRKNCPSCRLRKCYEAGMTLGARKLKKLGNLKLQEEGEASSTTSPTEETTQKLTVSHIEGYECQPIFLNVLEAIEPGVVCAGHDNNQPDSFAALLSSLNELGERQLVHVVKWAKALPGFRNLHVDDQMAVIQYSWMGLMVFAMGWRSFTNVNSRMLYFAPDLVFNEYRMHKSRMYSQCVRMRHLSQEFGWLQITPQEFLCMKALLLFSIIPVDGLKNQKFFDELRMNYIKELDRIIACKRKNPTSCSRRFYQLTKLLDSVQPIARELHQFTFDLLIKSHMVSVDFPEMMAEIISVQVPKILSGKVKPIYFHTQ

SMILES	IC50
Cc1cc(=O)oc2cc(OCC(=O)c3ccc4c(c3)OCCCO4)ccc12	Not Active
Cc1ccc(C(=O)COc2ccc3c(C)cc(=O)oc3c2)cc1	Not Active
COc1ccc(C(=O)COc2ccc3c(C)cc(=O)oc3c2)cc1	Not Active
COc1ccc(C(=O)COc2ccc3c(C(F)(F)F)cc(=O)oc3c2)cc1	Not Active
COc1cccc(C(=O)COc2ccc3c(C(F)(F)F)cc(=O)oc3c2)c1	Not Active
O=C(COc1ccc2c(C(F)(F)F)cc(=O)oc2c1)c1ccccc1C(F)(F)F	Not Active
Cc1cc(=O)oc2cc(OCC(=O)c3ccc(C(F)(F)F)cc3)ccc12	Not Active
Cc1cc(=O)oc2cc(OCC(=O)c3cccc(C(F)(F)F)c3)ccc12	Not Active
CC(C)(C)C(=O)COc1ccc2c(C(F)(F)F)cc(=O)oc2c1	Not Active
Cc1ccc(C(=O)COc2ccc3c(C(F)(F)F)cc(=O)oc3c2)cc1	Not Active
Cc1cc(=O)oc2cc(OCC(=O)c3ccc(OC(F)(F)F)cc3)ccc12	Not Active
O=C(COc1ccc2c(C(F)(F)F)cc(=O)oc2c1)c1cc(C(F)(F)F)cc(C(F)(F)F)c1	Not Active
Cc1cc(=O)oc2cc(OCC(=O)c3ccccc3)ccc12	Not Active
O=C(COc1ccc2c(C(F)(F)F)cc(=O)oc2c1)c1ccc(OC(F)(F)F)cc1	Not Active
O=C(COc1ccc2c(C(F)(F)F)cc(=O)oc2c1)c1ccc2ccccc2c1	Not Active
O=C(COc1ccc2c(C(F)(F)F)cc(=O)oc2c1)c1cccc(C(F)(F)F)c1	Not Active
O=C(COc1ccc2c(C(F)(F)F)cc(=O)oc2c1)c1ccccc1	Not Active
O=C(COc1ccc2c(C(F)(F)F)cc(=O)oc2c1)c1ccc(C(F)(F)F)cc1	Not Active
Cc1cc(=O)oc2cc(OCC(=O)c3ccc(C#N)cc3)ccc12	Not Active
O=C(COc1ccc2c(C(F)(F)F)cc(=O)oc2c1)c1ccc2c(c1)OCCCO2	Not Active
Cc1cc(=O)oc2cc(OCC(=O)c3ccc(F)cc3)ccc12	Not Active
N#Cc1ccc(C(=O)COc2ccc3c(C(F)(F)F)cc(=O)oc3c2)cc1	Not Active
Cc1cc(=O)oc2cc(OCC(=O)c3ccc4ccccc4c3)ccc12	Not Active
O=C(COc1ccc2c(C(F)(F)F)cc(=O)oc2c1)c1ccc(F)cc1	Not Active
CC(C)(C)c1ccc(C(=O)COc2ccc3c(C(F)(F)F)cc(=O)oc3c2)cc1	Not Active

same assay, conditions: read-out: IC50

SMILES	IC50 [µM]
CCOC(=O)C(CC)Oc1ccc2c(C)cc(=O)oc2c1 (configuration not stated)	5
Cc1cc(=O)oc2cc(OCC(=O)C(C)(C)C)ccc12	3.76
Cc1cc(=O)oc2cc(OC(C)C(=O)c3ccccc3)ccc12 (configuration not stated)	5.09
